Experimental data as given in ChEMBL document CHEMBL1122898, “Antiulcer agents. 1. Gastric antisecretory and cytoprotective properties of substituted imidazo[1,2-a]pyridines” (1985).

Legend:
Type in all cases: functional
Canis familiaris [1] = assay: Inhibition of histamine stimulated gastric acid secretion in adult mongrel dogs at dose 5 mg/kg given intravenously; details: Canis lupus familiaris, Stomach, route intravenous
Summary of the method: (§1)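 Dogs with Heidenhain pouches, 12–18 kg, fasted 18 h. Compound given iv in 3 mL or by gavage in 5 mL of 0.4% methylcellulose/saline, 1 h after infusion start. 30-min collections titrated. Summed 3-h AO against the same dog's control AO gives % inhibition. Usually one dog per compound.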

Canis familiaris [2] = assay: Inhibition of histamine stimulated gastric acid secretion in adult mongrel dogs at dose 8 mg/kg given orally; details: Canis lupus familiaris, Stomach, route oral; summary of the method: as §1
Rattus norvegicus [3] = assay: Gastric antisecretory activity in the pylorus-ligated rat and the reduction in acid output was measured after 4 hr by intraperitoneal (ip) administration of 40 mg/kg dose.
Summary of the method: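 Male Charles River CD rats, 150–200 g, fasted 24 h. Pylorus ligated under Brevital anesthesia. 40 mg/kg given ip in 2.5% Tween 80 at ligation. Stomach contents collected at 4 h and titrated with 0.1 N NaOH to pH 7.0. % inhibition from mean AO, 6 treated vs 8 control rats. Student's t test.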

Canis familiaris [4] = assay: Inhibition of histamine stimulated gastric acid secretion in mongrel dogs following 4 mg/kg p.o. administration.; details: Canis lupus familiaris, Stomach, route oral; summary of the method: as §1
Rattus norvegicus [5] = species on record: Rattus norvegicus; assay: Oral gastric cytoprotective activity in the rat against ethanol-induced lesions; details: Stomach
Summary of the method: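 Rats fasted and water-deprived for 20 h. Compound given orally, 1–30 mg/kg in 0.4% methylcellulose/saline, 30 min before 1 mL absolute ethanol po. Killed 1 h after ethanol. Linear hemorrhagic lesion lengths totalled per stomach, expressed as group mean. ED50 by linear regression.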

Canis familiaris [6] = assay: Inhibition of histamine stimulated gastric acid secretion in adult mongrel dogs at dose 2 mg/kg given intravenously; details: Canis lupus familiaris, Stomach, route intravenous; summary of the method: as §1

SMILES | inhibition in vivo at 5 mg/kg (Canis familiaris [1]) [%] | inhibition in vivo at 8 mg/kg (Canis familiaris [2]) [%] | inhibition in vivo at 40 mg/kg (Rattus norvegicus [3]) [%] | inhibition in vivo at 4 mg/kg (Canis familiaris [4]) [%] | ED50 (Rattus norvegicus [5]) [mg/kg] | inhibition in vivo at 2 mg/kg (Canis familiaris [6]) [%]
Cc1nc2c(OCc3ccccc3)cccn2c1COC(=O)c1cccnc1 | 88 | 0 | 87 | – | – | –
Cc1nc2c(OCc3ccc(F)cc3)cccn2c1CC#N | 95 | 87 | 99 | 35 | 5 | –
Cc1nc2c(OCc3ccccn3)cccn2c1CC#N | 29 | – | 56 | – | 2.4 | –
CCSCc1c(C)nc2c(OCc3ccccc3)cccn12 | 0 | – | 36 | – | – | –
Cc1nc2c(OCc3ccccc3)cccn2c1CC(N)=O | 46 | – | 28 | 0 | 27 | –
Cc1nc2c(OCc3ccc(C(C)(C)C)cc3)cccn2c1CC#N | 52 | 47 | 47 | 37 | – | –
CSCc1c(C)nc2c(OCc3ccccc3)cccn12 | 8 | – | 29 | – | – | –
COC(=O)Cc1c(C)nc2c(OCc3ccccc3)cccn12 | 16 | – | 23 | – | – | –
Cc1nc2c(OCc3ccccc3F)cccn2c1CC#N | 97 | 65 | 96 | 34 | 6 | –
CC(=O)OCc1c(C)nc2c(OCc3ccccc3)cccn12 | 87 | 24 | 88 | – | 5.5 | 54
Cc1nc2c(OCc3ccccc3)cccn2c1COC(=O)C(C)(C)C | – | 12 | 48 | – | 8 | 43
Cc1nc2c(OCc3ccccc3)cccn2c1CC(=N)N | 0 | – | 79 | – | – | –
Cc1nc2c(OCc3ccccc3)cccn2c1CS(C)(=O)=O | 0 | – | 61 | – | – | –
Cc1nc2c(S(=O)(=O)Cc3ccccc3)cccn2c1CC#N | 6 | – | 9 | – | 16 | –
Cc1nc2c(OCc3ccccc3)cccn2c1COC(=O)N(C)C | 23 | 49 | 75 | – | – | –
CC(C)c1nc2c(OCc3ccccc3)cccn2c1CC#N | 96 | 39 | 72 | 36 | 5 | –
Cc1cc(C)c(COc2cccn3c(CC#N)c(C)nc23)c(C)c1 | 86 | 40 | 49 | 0 | – | 22
N#CCc1c(C(F)(F)F)nc2c(OCc3ccccc3)cccn12 | 0 | – | 0 | – | – | –
Cc1nc2c(OCc3ccc(Cl)c(Cl)c3)cccn2c1CC#N | – | 23 | 42 | 16 | 6 | 89
CCc1nc2c(OCc3ccccc3)cccn2c1C | – | 27 | 79 | – | 9.8 | 78

SMILES | inhibition in vivo at 5 mg/kg (Canis familiaris [1]) [%] | inhibition in vivo at 8 mg/kg (Canis familiaris [2]) [%] | inhibition in vivo at 40 mg/kg (Rattus norvegicus [3]) [%] | inhibition in vivo at 4 mg/kg (Canis familiaris [4]) [%] | ED50 (Rattus norvegicus [5]) [mg/kg] | inhibition in vivo at 2 mg/kg (Canis familiaris [6]) [%]
Cc1nc2c(OCc3ccccc3)cccn2c1CC(=O)O | 24 | – | 12 | – | – | –
Cc1nc2c(OCc3cccnc3)cccn2c1CC#N | 8 | – | 46 | – | 7.4 | –
Cc1nc2c(OCc3ccccc3)cccn2c1Cl | 37 | 43 | 93 | – | – | –
CCOCc1c(C)nc2c(OCc3ccccc3)cccn12 | 35 | 0 | 84 | – | – | –
Cc1nc2cc(CCc3ccccc3)ccn2c1CC#N | – | – | 11 | – | 3 | 26
Cc1nc2c(OCc3cccc4ccccc34)cccn2c1CC#N | 78 | 15 | 0 | – | 9.8 | –
CCCCC(=O)OCc1c(C)nc2c(OCc3ccccc3)cccn12 | 96 | 13 | 45 | – | – | –
CNC(=O)Cc1c(C)nc2c(OCc3ccccc3)cccn12 | 14 | – | 24 | – | – | –
Cc1nc2c([S+]([O-])Cc3ccccc3)cccn2c1CC#N (configuration not stated) | 26 | – | 37 | – | 5 | –
Cc1nc2c(OCc3ccccc3)cccn2c1C[S+](C)[O-] (configuration not stated) | 18 | – | 0 | – | – | –
Cc1nc2c(OCc3ccoc3)cccn2c1CC#N | 60 | 42 | 99 | – | 1.4 | –
Cc1nc2c(OCc3ccccc3)cccn2c1C(N)=O | 2 | – | 42 | – | – | –
c1ccc(COc2cccn3c4c(nc23)CCCC4)cc1 | – | 28 | – | – | – | 24
Cc1nc2c(OCCCc3ccccc3)cccn2c1CC#N | 80 | 8 | 64 | – | 4.3 | –
Cc1nc2c(OCc3ccccc3)cccn2c1CC(=S)N(C)C | 0 | – | 21 | – | – | –
Cc1nc2c(OCc3ccccc3)cccn2c1CCC#N | 20 | – | 40 | – | 1.5 | –
Cc1nc2c(N(C)Cc3ccccc3)cccn2c1CC#N | – | – | 94 | 23 | – | 46
CCc1c(C)nc2c(OCc3ccccc3)cccn12 | – | – | – | – | 2 | 37
Cc1nc2c(OC(C)c3ccccc3)cccn2c1CC#N (configuration not stated) | 97 | 45 | 96 | 6 | 3.7 | 78
COc1ccc(COc2cccn3c(CC#N)c(C)nc23)cc1 | – | 7 | 25 | 13 | – | 43

SMILES | inhibition in vivo at 5 mg/kg (Canis familiaris [1]) [%] | inhibition in vivo at 8 mg/kg (Canis familiaris [2]) [%] | inhibition in vivo at 40 mg/kg (Rattus norvegicus [3]) [%] | inhibition in vivo at 4 mg/kg (Canis familiaris [4]) [%] | ED50 (Rattus norvegicus [5]) [mg/kg] | inhibition in vivo at 2 mg/kg (Canis familiaris [6]) [%]
Cc1nc2c(SCc3ccccc3)cccn2c1CC#N | 89 | 2 | 22 | – | 7 | –
Cc1cn2cccc(OCc3ccccc3)c2n1 | 70 | 0 | 62 | – | 4 | 61
Cc1nc2c(OCc3ccccc3)cccn2c1C(C)(C)C#N | 0 | – | 57 | – | 12.3 | –
CCOC(=O)c1c(C)nc2c(OCc3ccccc3)cccn12 | – | – | 22 | – | – | –
Cc1nc2c(O)cccn2c1CC#N | 0 | – | 0 | – | – | –
Cc1nc2c(COc3ccccc3)cccn2c1C | – | 21 | 48 | – | 6 | 44
Cc1nc2c(OCc3ccccc3)cccn2c1C(C)C#N (configuration not stated) | – | 1 | 74 | – | 2.9 | 4
Cc1nc2c(OCc3ccccc3)cccn2c1Br | 63 | 0 | 26 | – | – | –
Cc1nc2c(C[S+]([O-])c3ccccc3)cccn2c1C (configuration not stated) | – | – | 42 | – | – | 0
Cc1nc2c(OCc3ccc(C#N)cc3)cccn2c1CC#N | 71 | 33 | 69 | 0 | 8 | –
Cc1nc2c(OCc3ccncc3)cccn2c1CC#N | 36 | – | 51 | – | 2.6 | –
Cc1nc2c(Oc3ccccc3)cccn2c1CC#N | 0 | – | 24 | – | 3.4 | –
Cc1nc2ccc(CCc3ccccc3)cn2c1CC#N | 0 | – | 8 | – | 2.7 | –
Cc1nc2c(OCc3cccc(C(F)(F)F)c3)cccn2c1CC#N | 30 | 38 | 61 | – | 6.5 | –
c1ccc(COc2cccn3c4c(nc23)CCC4)cc1 | 0 | – | 26 | – | – | –
C/N=C(/S)Cc1c(C)nc2c(OCc3ccccc3)cccn12 | 0 | – | 7 | – | – | –
Cc1nc2c(OCc3ccc(S(C)(=O)=O)cc3)cccn2c1CC#N | – | – | 2 | – | – | –
CC(=O)c1c(C)nc2c(OCc3ccccc3)cccn12 | 9 | – | 57 | – | – | –
Cc1nc2c(OCc3ccccc3)cccn2c1CC1=NCCN1 | – | – | 69 | – | – | –
COCc1c(C)nc2c(OCc3ccccc3)cccn12 | 29 | 37 | 99 | – | – | –
